Paper PMC10583834 (Chemical Research in Toxicology, 2023)

Experiments:
[1] = target: T1, recombinant CYP2B6 (Homo sapiens, UniProt P20813); assay: Glutathione trapping and metabolite formation with recombinant CYP2B6; type: in vitro ADME; settings: recombinant CYP2B6 100 pmol/mL, 1 mM GSH, 60 min
T1 sequence (P20813 1-491): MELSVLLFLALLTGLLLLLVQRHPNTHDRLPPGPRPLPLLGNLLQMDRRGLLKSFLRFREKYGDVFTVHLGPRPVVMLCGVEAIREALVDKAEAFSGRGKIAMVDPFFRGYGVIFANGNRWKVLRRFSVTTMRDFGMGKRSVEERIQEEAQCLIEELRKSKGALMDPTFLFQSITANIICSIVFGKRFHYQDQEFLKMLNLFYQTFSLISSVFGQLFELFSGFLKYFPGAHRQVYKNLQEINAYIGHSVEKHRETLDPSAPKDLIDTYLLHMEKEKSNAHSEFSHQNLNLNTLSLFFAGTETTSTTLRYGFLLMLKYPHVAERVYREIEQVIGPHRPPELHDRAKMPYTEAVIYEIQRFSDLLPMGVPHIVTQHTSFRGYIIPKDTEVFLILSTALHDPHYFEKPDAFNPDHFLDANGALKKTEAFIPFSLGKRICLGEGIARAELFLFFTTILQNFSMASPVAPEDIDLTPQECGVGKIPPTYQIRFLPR
Outline: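 Test compound at 50 or 100 μM was incubated with recombinant CYP2B6 (100 pmol/mL) in 100 mM potassium phosphate pH 7.4, 3 mM MgCl2 and 1 mM reduced GSH. Reactions were started with NADPH-regenerating mix, with no-NADPH controls, for 60 min. Methanol stop contained 1 μM 4OH-MDZ internal standard. Samples were centrifuged 20 min at 2000 × g, 4 °C. Supernatants were analysed by LC-UV(280 nm)-MS for metabolites and GSH adducts.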

[2] = tested on: CYP3A4; settings: CYP3A4 inactivation in human liver microsomes; cited from earlier work
[3] = tested on: women; settings: cited from earlier work

- GSH metabolite formation [1]: no GSH metabolite was detected
Compound: Cc1ccnc2c1NC(=O)c1cccnc1N2C1CC1 [NVP, Nevirapine]
- Increased risk for severe rash reactions in women [3]: 7 fold
